High-throughput results from PubChem BioAssay.
PRMT1 inh: blocks human protein arginine methyltransferase 1. Q99873. recombinant PRMT1, activity-based probe fluorescence polarization. 1.3% of 370,000 active. AID 652257. inhibition, % at 2.79 µM;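 active = inhibition above about 21% made by adding two undisclosed values, limit read from the data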
SIAE primary: inhibitors of human sialic acid acetylesterase SIAE. Q9HAT2. SIAE FP-Rh probe binding, fluorescence polarization. inhibition, % at 9.66 µM. 0.69% of 370,000 active. AID 1053197;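 active = inhibition above a cutoff: mean of compounds within the control limits plus 3 SD of those, cut at about 17% in these data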
Target sequence (Q9HAT2 whole entry, looked up): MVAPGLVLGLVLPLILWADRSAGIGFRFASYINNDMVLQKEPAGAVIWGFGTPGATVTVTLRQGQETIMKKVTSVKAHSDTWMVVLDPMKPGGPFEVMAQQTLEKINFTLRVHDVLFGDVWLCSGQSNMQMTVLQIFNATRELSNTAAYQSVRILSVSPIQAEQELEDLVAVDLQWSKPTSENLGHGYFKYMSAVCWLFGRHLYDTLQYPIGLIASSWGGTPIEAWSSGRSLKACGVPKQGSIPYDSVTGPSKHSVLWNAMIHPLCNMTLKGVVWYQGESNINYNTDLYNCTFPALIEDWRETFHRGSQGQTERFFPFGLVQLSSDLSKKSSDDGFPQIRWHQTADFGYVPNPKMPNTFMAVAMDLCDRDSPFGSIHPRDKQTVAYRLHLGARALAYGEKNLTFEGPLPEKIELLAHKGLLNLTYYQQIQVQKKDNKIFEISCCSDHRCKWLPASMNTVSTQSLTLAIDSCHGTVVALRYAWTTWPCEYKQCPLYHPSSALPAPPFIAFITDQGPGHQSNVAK
HTRA1 inhibitor: HTRA1 (human) protease inhibition | Q92743 | recombinant HTRA1, FP-rhodamine activity-based probe, fluorescence polarization | inhibition, % at 5.96 µM | 0.5% of 340,000 active; in the data active = inhibition above about 36%
mABHD4 FP: ABHD4 (mouse) inhibition, primary FP screen; purified mABHD4, FP-Rh probe fluorescence polarization; inhibition, % at 8.92 µM; 0.54% of 370,000 active; AID 720543;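 active = inhibition exceeding the mean over every tested compound plus 3 SD, cut at about 30% in these data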
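Assay system: mouse ABHD4 enzyme, wild type / Also added: fluorescent activity-based probe FP-Rh / Doses: single nominal dose of 8.92 µM, 0.89% DMSO final / Timing: 45 min compound pre-incubation plus 60 min probe step, 25 °C / Signal: FP readout, ex 525 nm / em 598 nm / Control set: S159A mutant/DMSO as 100%, compound-well median as 0%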
rCAG binder: molecules binding r(CAG) RNA repeats. r(CAG) RNA repeat, TO-PRO-1 dye displacement fluorescence. inhibition, % at 3 µM. 1.3% of 370,000 active;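 active = inhibition above the plate cutoff, the mean of all test compounds on that plate plus 3 SD, cut at about 35% in these data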;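 also: higher means more dye released from RNA so lower well fluorescence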
PRMT1 inh conf: PRMT1 (human) inhibition, FP confirmation | recombinant His-PRMT1, activity-based probe fluorescence polarization | inhibition, % at 2.79 µM | shares compounds with PRMT1 inh | 42% of 3,300 active;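 active = mean inhibition across replicates above the hit cutoff derived for the earlier primary screen, cut at about 22% in these data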
Each line names hits and unclear results; the compound was inactive in the other large screens (follow-up assays come after a bar, where shown). Shown are actives, neighbours in structure and some others; about 3.3% of the full set was active somewhere.

Cc1cccc(NC(c2ccc(C)s2)c2ccc3ccc(C)nc3c2O)n1 (stereo not drawn)	PRMT1 inh 25.7 | PRMT1 inh conf 28.4
CCOC(=O)C1=C(CSc2nc(-c3ccccc3)ccc2C#N)OC(N)=C(C#N)C1c1cccnc1 (stereo not drawn)	PRMT1 inh 41 | PRMT1 inh conf 26
O=C(Nc1cccc([N+](=O)[O-])c1)NC1CCCCCCC1	none
O=C(Nc1ccccc1[N+](=O)[O-])NC1CCCCN(Cc2ccc(Cl)cc2)C1=O (stereo not drawn)	none (no result: HTRA1 inhibitor)
Cc1ccccc1NC(=O)c1c(C)[nH]c(=S)c(C#N)c1-c1ccc(Cl)cc1	none (no result: HTRA1 inhibitor)
CC(C)N1CCc2c(sc(NC(=O)C(F)(F)F)c2-c2nc3ccccc3s2)C1	PRMT1 inh 31.2 (no result: HTRA1 inhibitor, rCAG binder) | PRMT1 inh conf inactive
NS(=O)(=O)c1ccc(NC(=S)NCc2ccco2)cc1	PRMT1 inh 27 | PRMT1 inh conf inactive
CCCCCCCCC[n+]1cccc2c3ccccc3ccc21	none (no result: PRMT1 inh, SIAE primary, mABHD4 FP, rCAG binder)
CCCCc1c(-c2ccccc2OC)ncn1C(C)c1ccccc1 (stereo not drawn)	none (no result: HTRA1 inhibitor)
CN1CCc2c(sc(/N=C/c3cccs3)c2C(N)=O)C1	none (no result: PRMT1 inh, SIAE primary, mABHD4 FP, rCAG binder)
Cc1c(C(=O)O)nn(-c2cccc(C(F)(F)F)c2)c(=O)c1C#N	PRMT1 inh 29.4 | PRMT1 inh conf inactive
O=C1/C(=C/c2ccco2)Oc2c1ccc(O)c2CN1CCCCC1	PRMT1 inh 35 | PRMT1 inh conf 47
O=C(CCSc1ccc(Br)cc1)c1ccc(O)cc1	PRMT1 inh 31 | PRMT1 inh conf inactive
CCOC(=O)[C@]12CCCC=C1N(CCCOC)C(=O)[C@@H]2CC(=O)NCCCN1CCCC1=O	none (no result: HTRA1 inhibitor)
CCOC(=O)[C@@H]1c2[nH]c3ccccc3c2C[C@@]2(C(=O)OC)C=CCN12	none (no result: HTRA1 inhibitor)
S=C(Nc1ccccc1)N1CCn2cccc2C1c1cccnc1 (stereo not drawn)	none
COc1ccc(OC)c(-n2c(=S)[nH]c3c(sc(=S)n3-c3ccccc3C)c2=O)c1	PRMT1 inh 48 | PRMT1 inh conf inactive
O=C(Cc1ccccc1)Nc1cccc(N2C(=O)C=CC2=O)c1	PRMT1 inh 96 | PRMT1 inh conf 95
Cc1cccc2nc(-c3ccco3)c(Nc3ccccc3)n12	none
COc1ccccc1-n1c(SCC(=O)NCc2ccc3c(c2)OCO3)nc2cc([N+](=O)[O-])ccc21	PRMT1 inh 84 | PRMT1 inh conf 26
COc1ccccc1C(=O)N1CCC2CCN(C(=O)c3ccccc3)C2C1 (stereo not drawn)	none (no result: HTRA1 inhibitor)
Cc1ccc(NC(=O)/C=C\C(=O)NCC(=O)O)cc1C	PRMT1 inh 40 | PRMT1 inh conf inactive
Cn1nnnc1SCC(=O)NCc1ccccc1	none
CC(C)(C)OC(=O)N1CCc2onc(-c3ccc(N)cc3)c2C1=O	none
CCN1CCN(C(=S)c2ccc(O)cc2)CC1	PRMT1 inh 81 | PRMT1 inh conf 52
COC(=O)C1=C(C)NC(=S)NC1c1ccc(-c2ccccc2C(=O)OC)o1 (stereo not drawn)	PRMT1 inh 31 | PRMT1 inh conf inactive
O=C(O)c1cc(-c2ccco2)nc2ccc(Br)cc12	PRMT1 inh 35.4 | PRMT1 inh conf inactive
O=C(c1ccccc1)c1ccccc1N1C(=O)C=CC1=O	PRMT1 inh 84.8 | PRMT1 inh conf 97.0
NC(=O)c1ccc(-n2c(CCC(=O)O)ccc2-c2cccs2)cc1	PRMT1 inh 45.3 | PRMT1 inh conf inactive
Cn1ccc2c(N3CCCCCC3)cc3c(c21)C1CCC3O1 (stereo not drawn)	none (no result: HTRA1 inhibitor)
S=C(NCc1ccco1)NCc1ccco1	PRMT1 inh 27 | PRMT1 inh conf inactive
CCOC(=O)CC(=O)CSc1ncnc2c1nnn2-c1ccc(F)cc1	PRMT1 inh 51.1 | PRMT1 inh conf 92.2
Cc1[nH]c2ccc(-c3n[nH]c(=S)n3-c3ccc(Br)cc3)cc2c1C	PRMT1 inh 26 | PRMT1 inh conf inactive
CCOC(=O)C1=C(CSc2nc3c(cc2C#N)CCC3)OC(N)=C(C#N)C1c1ccccc1 (stereo not drawn)	PRMT1 inh 46 | PRMT1 inh conf inactive
O=C1CC(NCCc2ccccc2)C(=O)N1CCc1ccccc1 (stereo not drawn)	PRMT1 inh 38 | PRMT1 inh conf inactive
CCc1ccc(Nc2nnc(SC3CCOC3=O)s2)cc1 (stereo not drawn)	none
O=C(O)c1cccc(Cn2c(Cl)c(/C=N/NC(=O)c3ccc(O)cc3)sc2=O)c1	none
N#CCc1c(C#N)c(N)nc(N2CCN(C=O)CC2)c1C#N	PRMT1 inh 35.5 | PRMT1 inh conf inactive
Cc1ccc(C(=O)NCc2ccc3c(c2)OCO3)c(Cl)c1	none
